Active and inactive are the calls of the source. The rule behind the calls is not given here.
Legend:
[1] = Cytotoxicity against mouse RAW264.7 cells assessed as reduction in cell viability; format: toxicity, cell-based
[2] = system: Trypanosoma cruzi; assay: Antitrypanosomal activity against Trypanosoma cruzi epimastigotes Y (ATCC 50832) expressing GFP incubated for 72 hrs by XTT assay; format: functional, organism-based
Procedure, shortened: (§1)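 Y-strain epimastigotes kept in LIT medium with 10% heat-inactivated FBS at 28 °C; log-phase cells used. 1.5 × 10^5 parasites per well. Exposure at 10 μM (screen) or six concentrations from 10–0.3 μM for 72 h at 28 °C, with benznidazole control. XTT/PMS added for 2.5 h at 28 °C, then MeOH fixation and A490. Viability given as % of vehicle, or IC50. Triplicate, at least two independent experiments.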

[3] = Selectivity index, ratio of IC50 for mouse RAW264.7 cells to IC50 for antitrypanosomal activity against Trypanosoma cruzi epimastigotes Y (ATCC 50832) expressing GFP; format: toxicity; conditions: read-out: Ratio IC50
[4] = system: Trypanosoma cruzi; assay: Antitrypanosomal activity against Trypanosoma cruzi epimastigotes Y (ATCC 50832) expressing GFP at 10 uM incubated for 72 hrs by XTT assay; format: functional, organism-based; procedure, shortened: as §1
[5] = Effect on Trypanosoma cruzi epimastigotes Y (ATCC 50832) expressing GFP proliferation assessed as increase in cell proliferation at 0.3 uM incubated for 72 hrs by XTT assay relative to control; format: functional; procedure, shortened: as §1
[6] = system: Trypanosoma cruzi; assay: Antitrypanosomal activity against Trypanosoma cruzi […] Y (ATCC 50832) expressing GFP infected in mouse RAW264.7 cells assessed as inhibition of parasite replication measured after 6 days by FACS analysis; format: functional, organism-based; conditions: time 6.0 day
Procedure, shortened: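 RAW264.7 cells seeded at 40,000 or 10,000 cells/mL and left to adhere 24 h. Infected with swim-out trypomastigotes at multiplicity 10. Next day free parasites washed off and compound added in RPMI with 2% FBS. After 6 days, released GFP parasites fixed in 4% paraformaldehyde 1 h and counted by FACS. Run in triplicate with DMSO and benznidazole controls.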

[7] = Selectivity index, ratio of IC50 for mouse RAW264.7 cells to IC50 for antitrypanosomal activity against Trypanosoma cruzi […] Y (ATCC 50832) expressing GFP infected in mouse RAW264.7 cells assessed as inhibition of parasite replication; format: toxicity, cell-based; conditions: read-out: Ratio IC50
[8] = system: Trypanosoma cruzi; assay: Antitrypanosomal activity against Trypanosoma cruzi trypomastigotes Y (ATCC 50832) expressing GFP infected in CCL39 cells assessed as reduction in parasite replication measured after 1 hr by microscopy; format: functional, organism-based
Procedure, shortened: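 CCL39 fibroblasts seeded at 20,000 cells/mL and left to adhere 24 h. Infected with trypomastigotes at multiplicity 10. Next day free parasites washed off and compound added in RPMI with 2% hiFBS. On day 4 after infection, cells fixed in 4% paraformaldehyde for 1 h and imaged by brightfield and GFP fluorescence microscopy.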

Row | IC50 [2] [µM] | Structure (SMILES) | IC50 [1] [µM] | selectivity ratio [3] | Activity [4] | Activity [5] [%] | inhibition [6] | selectivity ratio [7] | Activity [8]
1 | 3.7 | CC(=O)CCC[C@H](C)[C@@H]1CC[C@]2(C)C3=C(C(=O)C[C@@]12C)[C@@]1(C)CC[C@H](O)C(C)(C)[C@@H]1CC3=O | 24.4 | 6.6 | Active | 15 |  |  | 
2 |  | C[C@H](C/C=C/C(C)(C)OO)[C@@H]1CC[C@]2(C)C3=C(CC[C@@]12C)[C@@]1(C)CC[C@H](O)C(C)(C)[C@@H]1CC3=O |  |  |  |  | Dose-Dependent Effect | > 10 | Active
3 |  | CC(C)=CCC[C@@H](C)[C@@H]1CC[C@]2(C)C3=C(C(=O)C[C@@]12C)[C@@]1(C)CC[C@H](O)C(C)(C)[C@@H]1C[C@H]3O |  |  | Active | 15 |  |  | 
4 |  | C[C@@H](C/C=C/C(C)(C)OO)[C@@H]1CC[C@]2(C)C3=C(C(OO)C[C@@]12C)[C@@]1(C)CC[C@H](O)C(C)(C)[C@@H]1CC3=O (some centres not stated) |  |  | Active | 15 |  |  | 
